# Laboratory results: PubChem BioAssay AID617 (SRMLSC, 2007)
# Tested on: E. coli BW25113 ΔtolC growth inhibition, OD615
# Test: growth inhibitors of E. coli tolC mutant, dose response, strain BW25113 ΔtolC::kan (AID 617)
# Outline: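 Test system: E. coli BW25113 ΔtolC::kan bacteria / Buffer or medium: kanamycin-containing LB broth, 50 µg/mL / Compound: serial dilution series of compound / Incubation: bacterial growth with compound for 20 h, 37 °C / Measured by: OD615 / Read-out basis: growth-inhibition IC50 from four-parameter logistic curve, bounds set to 0% and 100%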
row,Compound,IC50 [µM]
1,CCOC(=O)c1[nH]c2ccc(F)cc2c1NC(=O)CN1CCN(C/C=C/c2ccccc2)CC1,14.8
2,COC(=O)c1sc(N2C(=O)C(O)=C(C(=O)c3ccc(C)o3)C2c2ccc(F)cc2)nc1C (stereo unspecified),15.6
3,O=C1c2ccccc2C(O)(Cc2ccccc2)N1C1CCCCC1 (stereo unspecified),11.5
4,COc1ccc(NS(=O)(=O)c2ccc3oc4ccccc4c3c2)cn1,5.62
5,O=C(c1noc2c1CCc1ccccc1-2)N1CCCc2ccccc21,12.2
6,C=CCn1c(SCC(=O)Nc2ccc3c(c2)CCC3)nnc1-c1cccs1,53.8
7,OCCN1CCN(c2nc(-c3ccccc3)c3cc(Cl)ccc3n2)CC1,60.6
8,Cc1ccc(NC(=O)CN(C)S(=O)(=O)c2cccc3nsnc23)cc1Cl,17.8
9,CCN(c1ccccc1)S(=O)(=O)c1ccc(NCC2COc3ccccc3O2)nc1 (stereo unspecified),14.8
10,CCN(c1ccccc1)S(=O)(=O)c1ccc(C(=O)Nc2nnc(COC)o2)cc1,3.23
11,O=C(NCc1ccco1)C(c1cccs1)N(C(=O)C1COc2ccccc2O1)c1cccc(O)c1 (stereo unspecified),11.8
12,CCCc1cc(C(=O)N2CCN(c3ccccc3C)CC2)cs1,8.52
13,COc1cccc(Cn2c(Oc3cccc(C)c3)nc3c2c(=O)n(C)c(=O)n3C)c1,14.3
14,CC(C)(C)c1ccc(Cn2nnc3c(=O)[nH]c(C4CCCN(C(=O)Cc5cccs5)C4)nc32)cc1 (stereo unspecified),15.6
15,c1ccc(CC2CCN(Cc3nc(-c4ccccc4)no3)CC2)cc1,13.4
16,COc1ccccc1-n1c(=O)oc2ccc(Cl)cc2c1=O,1.49
17,CC(C)N(Cc1nc(-c2ccccc2)no1)C(=O)c1ccc(Cl)cc1,19.5
18,Cc1cccc(Nc2nc(NCc3ccco3)nc(N3CCOCC3)n2)c1,10.1
19,c1coc(CNc2nc(N3CCCCC3)nc3ccccc23)c1,16.9
20,CCOC(=O)C1CCN(C(c2cccnc2)c2c(NC(=O)c3ccco3)sc(C)c2C)CC1 (stereo unspecified),13.6
21,C=CCSc1n[nH]c(-c2ccc(OCCCC)cc2)n1,93.1
22,CCOC(=O)c1ccccc1NC(=O)C(C)Oc1ccccc1 (stereo unspecified),30.3
23,CCCCN(CCCC)C(=O)CSc1nnc(-c2cc(OC)c(OC)c(OC)c2)o1,27.7

row,Compound,IC50 [µM]
1,Cc1cccc(C)c1NC(=O)C(c1cccs1)N(Cc1ccco1)C(=O)Cn1nnc2ccccc21 (stereo unspecified),29.3
2,Cc1cccc(S(=O)(=O)C(C#N)c2nc3ccccc3nc2N2CC(C)OC(C)C2)c1 (stereo unspecified),14.4
3,O=C(O)CCC(=O)N1CCc2cc(S(=O)(=O)N3CCC(Cc4ccccc4)CC3)ccc21,1.06
4,CCC(C)(C)n1nnnc1C(c1cc2ccc(OC)cc2[nH]c1=O)N1CCc2ccccc2C1 (stereo unspecified),17.1
5,CC(C)Sc1nc(NCc2ccco2)c2c3c(sc2n1)COC(C)(C)C3,20.6
6,O=C(Nc1ccc(Cl)c(C(F)(F)F)c1)c1ccco1,7.46
7,COC(=O)C1=C(CSc2nc3ccccc3o2)NC(=O)NC1c1cc(C)ccc1C (stereo unspecified),13
8,COc1ccccc1-c1cc(C(=O)N2CCN(c3ccccc3OC)CC2)no1,17.9
9,N#Cc1nc(COc2ccc(Br)cc2)oc1NCCCn1ccnc1,23.7
10,CCOC(=O)C1CCN(C(=O)c2oc3ccc(S(=O)(=O)N4CCCCCC4)cc3c2C)CC1,21.6
11,CCCc1nc2sc3ccccc3c(=O)c2c(=O)n1Cc1ccco1,5.73
12,CCOC(=O)Cc1nnc2c(Nc3ccccc3F)nc3nonc3n12,6.82
13,CCOC(=O)c1c(-c2cccs2)csc1NC(=O)CN1CC(C)OC(C)C1 (stereo unspecified),24.8
14,N#Cc1c(N)oc(-c2ccc3c(c2)OCO3)c1-c1ccc2c(c1)OCO2,49.9
15,COc1ccc(-c2cc3nc4c(c(N5CCC6(CC5)OCCO6)n3n2)CCCC4)cc1,28.8
16,COc1ccccc1Cc1nc(-c2ccc(Br)o2)no1,19.7
17,N#C/C(=C\C1CC=CCC1)c1nc2ccccc2[nH]1 (stereo unspecified),36.9
18,Cc1ccc(-c2nnn(CC(=O)N(Cc3ccco3)C(C(=O)NC(C)(C)C)c3cccs3)n2)o1 (stereo unspecified),23.3
19,Cc1ccc(NC(=O)N2CCC(c3nc4c(nnn4Cc4cccc(Cl)c4)c(=O)[nH]3)CC2)cc1,13.5
20,COc1cc(NS(=O)(=O)c2ccc(NC(=O)COc3ccccc3Cl)cc2)nc(OC)n1,24.6
21,CCn1cc(C(=O)O)c(=O)c2cc(F)c(N3CCN(C(=O)Nc4ccccc4)CC3)cc21,< 0.2
22,Cc1noc(NS(=O)(=O)c2ccc(NC(=O)Nc3ccc(Cl)c(Cl)c3)cc2)c1C,4.51
23,CCNc1nc(SCc2ccccc2)nc(N2CCOCC2)n1,17.8

row,Compound,IC50 [µM]
1,Cn1cc(SCC(=O)Nc2nc3ccccc3s2)c2ccccc21,9.23
2,Cc1c(C(=O)N2CCc3ccccc3C2)sc2nc(-c3ccccc3)cn12,13.6
3,CCOC(=O)c1ccccc1NC(=O)c1c(F)c(F)c(F)c(F)c1F,23
4,N=c1c2c(n(Cc3ccc(Cl)cc3Cl)c3c1CCC3)CCCC2,6.15
5,Cc1ccc2ccc(S(=O)(=O)n3nc(C)cc3C)cc2c1,14.5
6,COCCn1nnnc1C(C(C)C)N(Cc1ccccc1)Cc1cc2cc(OC)ccc2[nH]c1=O (stereo unspecified),11
7,N#Cc1nc(COc2ccc(Cl)cc2)oc1N1CCCCCC1,8.68
8,COc1ccc(C(C(O)C(=O)c2c[nH]c3ccccc23)N2CCN(c3ccc(OC)cc3)CC2)cc1 (stereo unspecified),11.3
9,CCCCNc1cc(C)nc(NCc2ccccc2)n1,7.8
10,Cc1cc(N2CCC(C)CC2)nc(-n2nc(C)cc2C)n1,5.18
11,CCCn1c(=O)c(C(=O)Nc2nnc(C)s2)c(O)c2ccccc21,12
12,O=S(=O)(Nc1nnc(-c2ccccc2)s1)c1ccc(Cl)cc1,3.74
13,CCOC(=O)c1c(-c2ccc(OC)cc2)oc2ccc(OC(=O)N(C)C)cc12,12.9
14,Clc1ccc(COC(Cn2ccnc2)c2ccc(Cl)cc2Cl)cc1 (stereo unspecified),2.27
15,Cc1cccc(-n2ncc3c(N4CCC(C)CC4)ncnc32)c1,13
16,COC(=O)c1ccc(OC)c(CSc2nnc(COc3ccccc3)o2)c1,23.1
17,CCc1cc(/C(Cc2ccc3ccccc3n2)=N\O)c(O)cc1O,8.41
18,COc1ccc2c(c1)OC(O)(C(F)(F)C(F)F)CC2=O (stereo unspecified),7.68
19,O=c1[nH]c2ccc(S(=O)(=O)N3CCN(c4ccccc4F)CC3)cc2s1,57
20,Cc1ccc(SC/C(O)=C(\C#N)c2nc3ccccc3s2)cc1,1.03
21,Cc1nc(N2CCN(Cc3ccc4c(c3)OCO4)CC2)c2oc3ccccc3c2n1,11.6
22,O=C(CSc1ncn(-c2ccccc2)n1)Nc1nc2c(s1)CCCC2,16.9
23,CC1=CC(C)(C)N2C(=O)C3(C(C#N)=C(N)Oc4cc(O)ccc43)c3cccc1c32 (stereo unspecified),4.14

row,Compound,IC50 [µM]
1,COc1ccc(-c2nnc(NC(=O)c3ccc(S(=O)(=O)N4COCC4(C)C)cc3)o2)cc1,0.52
2,Brc1ccc(CSc2nnc(-c3cnccn3)n2Cc2ccco2)cc1,63.4
3,c1ccc2c(c1)CCN(c1nc3cc4c(cc3s1)OCCO4)C2,14.8
4,COc1cccc(N2CC(C(=O)Nc3ccc(C(=O)OC(C)C)cc3)CC2=O)c1 (stereo unspecified),15
5,CCOC(=O)c1cc2sccc2n1Cc1ccc(C#N)cc1,11.1
6,CCCn1c2ccccc2c2nc3ccccc3nc21,73.4
7,COc1ccc(CCN2C(=O)c3[nH]nc(-c4ccccc4O)c3C2c2ccc(C)cc2)cc1OC (stereo unspecified),13.8
8,CCOC(=O)C1Cn2c(nc3c(c2=O)C(C)(CC)Cc2ccccc2-3)S1 (stereo unspecified),24.2
9,Cc1cc(Nc2ccccc2)n(-c2nc3ccccc3[nH]2)n1,4.9
10,Cc1cc(N2CCN(c3ccccc3)CC2)nc(-c2ccccc2)n1,14.3
11,COC(=O)c1ccc(O)c(Sc2cc(C(=O)OC)ccc2O)c1,1.91
12,CC1CCC2C(C1)c1sc(=O)[nH]c1SC2(C)C (stereo unspecified),7.77
13,Cc1ccc(O)c(-c2cc3ccccc3[nH]2)c1,11.7
14,N=c1n(CCN2CCOCC2)c2ccccc2n1CC(=O)c1ccc(Cl)c(Cl)c1,27.1
15,CCOc1ccc(N(CC(=O)Nc2ccc(C)c(C)c2)S(=O)(=O)c2c(C)noc2C)cc1,15.5
16,Cc1c(NC(=O)Nc2ccc(Cl)c(Cl)c2)c(=O)n(-c2ccccc2)n1C,39.6
17,CC(C)c1ccc(OCc2ccc(C(=O)N3CCN(c4ccccn4)CC3)cc2)cc1,8.11
18,Cc1ccc(Cn2ccc(NC(=O)c3cc(CC(C)C)on3)n2)cc1,8.54
19,CCC(Oc1ccccc1)C(=O)Nc1nnc(C(F)(F)F)s1 (stereo unspecified),9.18
20,CCCSc1oc(-c2ccco2)nc1S(=O)(=O)c1ccccc1,9.73
21,Cc1cc(NC(=O)c2ccccc2)sc1C,5.59
22,CCOC(=O)N1CCC(Nc2nc3ccccc3nc2NS(=O)(=O)c2ccc(Cl)cc2)CC1,5.49
23,CCOC(=O)Cc1c(C)nc2c(-c3cccc(Br)c3)c[nH]n2c1=O,0.17

row,Compound,IC50 [µM]
1,Cn1c(-c2ccccc2)cc2c3no[n+]([O-])c3ccc21,5.09
2,Cc1ccc(Cn2ncn3c(cc4ccccc43)c2=O)cc1,14.1
3,CCOc1cc(-c2c(C#N)c(N)nc3c2CCCC3C)ccc1O (stereo unspecified),6.26
4,CSc1nc(-c2ccccc2)nc(N2CCCC2)c1C(C)=O,12.7
5,O=c1c2c(nc3n1CCCCC3)-c1ccccc1CC21CCCC1,14.1
6,Cc1ccc(-c2csc3ncnc(Sc4nnc(CN5CCCCCC5=O)o4)c23)cc1,21.6
7,O=C(Nc1nccs1)C(NS(=O)(=O)c1ccc(Br)s1)c1ccccc1 (stereo unspecified),12.8
8,Cc1ccc(O)c(C(=O)CC(=O)c2cccc(F)c2)c1,11.6
9,Brc1ccc(CSc2nnc(-c3ccccn3)n2Cc2ccco2)cc1,9.85
10,CC(C)c1nc(N2CCN(C(=O)c3ccco3)CC2)c2c3c(sc2n1)CCCC3,13.6
11,Cc1nc2ncnn2c(N2CCN(C(c3ccccc3)c3ccccc3)CC2)c1C,6.96
12,Cc1ccc(S(=O)(=O)NCCSc2nnnn2-c2cc(C)ccc2C)cc1,13.4
13,Cc1onc(-c2c(F)cccc2Cl)c1C(=O)Nc1nc2c(s1)CCCC2,19.4
14,COc1ccc(Oc2cn[nH]c2-c2ccc(O)cc2O)cc1,7.86
15,N#Cc1nc(Cc2cccc3ccccc23)oc1NCCCn1ccnc1,24.2
16,N#Cc1c(/N=C/c2ccco2)oc(-c2ccccc2)c1-c1ccccc1,6.78
17,Cc1ccc(C(C)C)c(Oc2nnnn2-c2ccccc2)c1,14.7
18,O=C(Nc1nnc(-c2ccccc2)o1)c1nc2ccccc2s1,1.34
19,C=C(C)COc1ccc(-c2nc(N)ncc2-c2ccc(OC)cc2)c(O)c1,10.2
